Reference: ChEMBL document CHEMBL1150422, “Diarylmethyloxime and hydrazone derivatives with 5-indolyl moieties as potent inhibitors of tubulin polymerization” (Bioorg Med Chem, 2008)

Species: Bos taurus
Assay: Inhibition of calf brain tubulin polymerization at 20 uM after 20 mins
Conditions: not given
In short: (§1)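 Microtubule protein (1.0 mg/mL) in 0.1 M MES, 1 mM EGTA, 1 mM MgCl₂, 1 mM β-ME, 1.5 mM GTP, pH 6.7 was preincubated with ligand for 30 min at 20 °C, then cooled on ice for 10 min. Assembly was triggered by moving from 4 °C to 37 °C. Inhibition was measured turbidimetrically at 450 nm after 20 min against a no-ligand control.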

Row | inhibition [%] | Compound
1 | 10 | COc1cc(/C(=N/OC(=O)OC(C)(C)C)c2ccc3c(ccn3C)c2)cc(OC)c1OC
2 | 95 | CCn1ccc2cc(C(=O)c3cc(OC)c(OC)c(OC)c3)ccc21
3 | 97 | COc1ccc(C(=O)c2cc(OC)c(OC)c(OC)c2)cc1O [PHENSTATIN]
4 | 17 | COc1cc(/C(=N\OC(=O)OC(C)(C)C)c2ccc3c(ccn3C)c2)cc(OC)c1OC
5 | 42 | CCn1ccc2cc(C(O)c3cc(OC)c(OC)c(OC)c3)ccc21 (stereo unspecified)
6 | 0 | CCn1ccc2cc(C(OC(C)=O)c3cc(OC)c(OC)c(OC)c3)ccc21 (stereo unspecified)
7 | 87 | CCn1ccc2cc(/C(=N\O)c3cc(OC)c(OC)c(OC)c3)ccc21
8 | 26 | CCn1ccc2cc(/C(=N\OC(C)=O)c3cc(OC)c(OC)c(OC)c3)ccc21

Continued, molecule first:

Row | Compound | inhibition [%]
9 | COc1cc(/C(=N\OC(C)=O)c2ccc3c(ccn3C)c2)cc(OC)c1OC | 41
10 | CCn1ccc2cc(/C(=N/OC(C)=O)c3cc(OC)c(OC)c(OC)c3)ccc21 | 54
11 | COc1cc(C(O)c2ccc3c(ccn3C)c2)cc(OC)c1OC (stereo unspecified) | 86
12 | CN/N=C(/c1cc(OC)c(OC)c(OC)c1)c1ccc2c(ccn2C)c1 | 20
13 | COc1cc(/C(=N/OC(C)=O)c2ccc3c(ccn3C)c2)cc(OC)c1OC | 38
14 | COc1cc(/C(=N\O)c2ccc3c(ccn3C)c2)cc(OC)c1OC | 23
15 | COc1cc(C(OC(C)=O)c2ccc3c(ccn3C)c2)cc(OC)c1OC (stereo unspecified) | 41

Species: Bos taurus
Assay: Inhibition of calf brain tubulin polymerization at 30 uM after 20 mins
Conditions: not given
In short: as §1

Row | inhibition [%] | Compound
16 | 35 | COc1cc(/C(=N/N)c2ccc3c(ccn3C)c2)cc(OC)c1OC
17 | 7 | CCn1ccc2cc(/C(=N\N)c3cc(OC)c(OC)c(OC)c3)ccc21

Continued, molecule first:

Row | Compound | inhibition [%]
18 | COc1cc(/C(=N/NC(C)=O)c2ccc3c(ccn3C)c2)cc(OC)c1OC | 14
19 | COc1cc(/C(=N/O)c2ccc3c(ccn3C)c2)cc(OC)c1OC | 82

Species: Bos taurus
Assay: Inhibition of calf brain tubulin polymerization at 40 uM after 20 mins
Conditions: not given
In short: as §1

Row | inhibition [%] | Compound
20 | 98 | COc1cc(C(=O)c2ccc3c(ccn3C)c2)cc(OC)c1OC

Tested on: not listed separately
Assay: Inhibition of calf brain tubulin polymerization after 20 mins
Parameters: species or system Bos taurus
Conditions: not given
In short: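 Turbidity at 450 nm was followed using 1.0 mg/mL microtubule protein in 0.1 M MES, 1 mM EGTA, 1 mM MgCl₂, 1 mM β-ME, 1.5 mM GTP, pH 6.7, with a ligand-free control. Samples were preincubated for 30 min at 20 °C, iced for 10 min, and assembly was started by shifting from 4 °C to 37 °C. IC50 was read graphically at 20 min. At least two independent experiments used different protein preparations.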

Row | IC50 [µM] | Compound
21 | 5.7 | CCn1ccc2cc(C(=O)c3cc(OC)c(OC)c(OC)c3)ccc21
22 | 7.9 | COc1cc(C(=O)c2ccc3c(ccn3C)c2)cc(OC)c1OC
23 | 2.5 | COc1ccc(C(=O)c2cc(OC)c(OC)c(OC)c2)cc1O [PHENSTATIN]
24 | 5.9 | CCn1ccc2cc(/C(=N\O)c3cc(OC)c(OC)c(OC)c3)ccc21

Further lines, the molecule ahead of its results:

Row | Compound | IC50 [µM]
25 | COc1cc(/C(=N/O)c2ccc3c(ccn3C)c2)cc(OC)c1OC | 1.8
26 | COc1cc(C(O)c2ccc3c(ccn3C)c2)cc(OC)c1OC (stereo unspecified) | 18
27 | COc1ccc(/C=C\c2cc(OC)c(OC)c(OC)c2)cc1O [COMBRETASTATIN A4] | 3

Tested on: HeLa
Assay: Cytotoxicity against human HeLa cells after 72 hrs by XTT method
Assay type: functional, cell-based
Conditions: not given

Row | Compound | IC50 [µM]
28 | COc1cc(/C(=N/OC(=O)OC(C)(C)C)c2ccc3c(ccn3C)c2)cc(OC)c1OC | > 1
29 | COc1cc(/C(=N/NC(C)=O)c2ccc3c(ccn3C)c2)cc(OC)c1OC | 2.3
30 | CCn1ccc2cc(/C(=N/OC(C)=O)c3cc(OC)c(OC)c(OC)c3)ccc21 | > 10
31 | COc1cc(/C(=N/O)c2ccc3c(ccn3C)c2)cc(OC)c1OC | 0.36
32 | CCn1ccc2cc(C(=O)c3cc(OC)c(OC)c(OC)c3)ccc21 | 0.016
33 | COc1cc(C(=O)c2ccc3c(ccn3C)c2)cc(OC)c1OC | 0.034
34 | COc1ccc(C(=O)c2cc(OC)c(OC)c(OC)c2)cc1O [PHENSTATIN] | 0.03
35 | COc1cc(/C(=N\OC(=O)OC(C)(C)C)c2ccc3c(ccn3C)c2)cc(OC)c1OC | > 1
36 | COc1cc(C(O)c2ccc3c(ccn3C)c2)cc(OC)c1OC (stereo unspecified) | > 1
37 | CCn1ccc2cc(C(O)c3cc(OC)c(OC)c(OC)c3)ccc21 (stereo unspecified) | > 1
38 | CCn1ccc2cc(C(OC(C)=O)c3cc(OC)c(OC)c(OC)c3)ccc21 (stereo unspecified) | > 1
39 | CN/N=C(/c1cc(OC)c(OC)c(OC)c1)c1ccc2c(ccn2C)c1 | > 1
40 | CCn1ccc2cc(/C(=N\O)c3cc(OC)c(OC)c(OC)c3)ccc21 | > 1
41 | CCn1ccc2cc(/C(=N\OC(C)=O)c3cc(OC)c(OC)c(OC)c3)ccc21 | > 1
42 | CCn1ccc2cc(/C(=N\N)c3cc(OC)c(OC)c(OC)c3)ccc21 | > 1
43 | COc1cc(C(OC(C)=O)c2ccc3c(ccn3C)c2)cc(OC)c1OC (stereo unspecified) | 0.0064

Tested on: HT-29
Assay: Cytotoxicity against human HT29 cells after 72 hrs by XTT method
Assay type: functional, cell-based
Conditions: HT-29, 72 h
In short: (§2)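 Cells were seeded in exponential growth per well: HeLa 1.5 × 10³, HT-29 3 × 10³, A-549 5 × 10³, HL-60 3 × 10³. Adherent lines were left to attach for 24 h at 37 °C in 5% CO₂. Cells were exposed to a range of compound concentrations for 72 h. XTT/PMS reagent was then added for 4 h, and absorbance was read at 490 nm against a 655 nm reference. IC50 is the concentration giving 50% inhibition of proliferation.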

Row | Compound | IC50 [µM]
44 | COc1cc(/C(=N/OC(=O)OC(C)(C)C)c2ccc3c(ccn3C)c2)cc(OC)c1OC | > 1
45 | CCn1ccc2cc(/C(=N/OC(C)=O)c3cc(OC)c(OC)c(OC)c3)ccc21 | > 10
46 | COc1cc(/C(=N/O)c2ccc3c(ccn3C)c2)cc(OC)c1OC | 0.33
47 | COc1ccc(C(=O)c2cc(OC)c(OC)c(OC)c2)cc1O [PHENSTATIN] | 0.03
48 | COc1cc(/C(=N\OC(=O)OC(C)(C)C)c2ccc3c(ccn3C)c2)cc(OC)c1OC | > 1
49 | COc1cc(C(O)c2ccc3c(ccn3C)c2)cc(OC)c1OC (stereo unspecified) | > 1
50 | CCn1ccc2cc(C(O)c3cc(OC)c(OC)c(OC)c3)ccc21 (stereo unspecified) | > 1
51 | CCn1ccc2cc(C(OC(C)=O)c3cc(OC)c(OC)c(OC)c3)ccc21 (stereo unspecified) | > 1
52 | CN/N=C(/c1cc(OC)c(OC)c(OC)c1)c1ccc2c(ccn2C)c1 | > 1
53 | CCn1ccc2cc(/C(=N\O)c3cc(OC)c(OC)c(OC)c3)ccc21 | > 1
54 | CCn1ccc2cc(/C(=N\OC(C)=O)c3cc(OC)c(OC)c(OC)c3)ccc21 | > 1
55 | CCn1ccc2cc(/C(=N\N)c3cc(OC)c(OC)c(OC)c3)ccc21 | > 1
56 | COc1ccc(/C=C\c2cc(OC)c(OC)c(OC)c2)cc1O [COMBRETASTATIN A4] | 0.002
57 | COc1cc(C(OC(C)=O)c2ccc3c(ccn3C)c2)cc(OC)c1OC (stereo unspecified) | 0.26

Tested on: A549
Assay: Cytotoxicity against human A549 cells after 72 hrs by XTT method
Assay type: functional, cell-based
Conditions: A549, 72 h

Row | Compound | IC50 [µM]
58 | COc1cc(/C(=N/OC(=O)OC(C)(C)C)c2ccc3c(ccn3C)c2)cc(OC)c1OC | > 10
59 | COc1cc(/C(=N/NC(C)=O)c2ccc3c(ccn3C)c2)cc(OC)c1OC | > 10
60 | CCn1ccc2cc(/C(=N/OC(C)=O)c3cc(OC)c(OC)c(OC)c3)ccc21 | > 10
61 | COc1cc(/C(=N/O)c2ccc3c(ccn3C)c2)cc(OC)c1OC | > 10
62 | CCn1ccc2cc(C(=O)c3cc(OC)c(OC)c(OC)c3)ccc21 | 0.14
63 | COc1cc(C(=O)c2ccc3c(ccn3C)c2)cc(OC)c1OC | 0.12
64 | COc1ccc(C(=O)c2cc(OC)c(OC)c(OC)c2)cc1O [PHENSTATIN] | 0.3
65 | COc1cc(/C(=N\OC(=O)OC(C)(C)C)c2ccc3c(ccn3C)c2)cc(OC)c1OC | > 1
66 | COc1cc(C(O)c2ccc3c(ccn3C)c2)cc(OC)c1OC (stereo unspecified) | > 10
67 | CCn1ccc2cc(C(O)c3cc(OC)c(OC)c(OC)c3)ccc21 (stereo unspecified) | > 10
68 | CCn1ccc2cc(C(OC(C)=O)c3cc(OC)c(OC)c(OC)c3)ccc21 (stereo unspecified) | > 10
69 | CN/N=C(/c1cc(OC)c(OC)c(OC)c1)c1ccc2c(ccn2C)c1 | > 1
70 | CCn1ccc2cc(/C(=N\O)c3cc(OC)c(OC)c(OC)c3)ccc21 | > 10
71 | CCn1ccc2cc(/C(=N\OC(C)=O)c3cc(OC)c(OC)c(OC)c3)ccc21 | > 10
72 | CCn1ccc2cc(/C(=N\N)c3cc(OC)c(OC)c(OC)c3)ccc21 | > 10
73 | COc1cc(C(OC(C)=O)c2ccc3c(ccn3C)c2)cc(OC)c1OC (stereo unspecified) | > 10

Tested on: HL-60
Assay: Cytotoxicity against human HL60 cells after 72 hrs by XTT method
Assay type: functional, cell-based
Conditions: HL-60, 72 h
In short: as §2

Row | Compound | IC50 [µM]
74 | COc1cc(/C(=N/OC(=O)OC(C)(C)C)c2ccc3c(ccn3C)c2)cc(OC)c1OC | > 1
75 | COc1cc(/C(=N/N)c2ccc3c(ccn3C)c2)cc(OC)c1OC | > 10
76 | COc1cc(/C(=N\OC(C)=O)c2ccc3c(ccn3C)c2)cc(OC)c1OC | > 10
77 | COc1cc(/C(=N/NC(C)=O)c2ccc3c(ccn3C)c2)cc(OC)c1OC | > 1
78 | CCn1ccc2cc(/C(=N/OC(C)=O)c3cc(OC)c(OC)c(OC)c3)ccc21 | > 1
79 | COc1cc(/C(=N/O)c2ccc3c(ccn3C)c2)cc(OC)c1OC | 0.11
80 | CCn1ccc2cc(C(=O)c3cc(OC)c(OC)c(OC)c3)ccc21 | 0.034
81 | COc1ccc(C(=O)c2cc(OC)c(OC)c(OC)c2)cc1O [PHENSTATIN] | 1.8
82 | COc1cc(/C(=N\OC(=O)OC(C)(C)C)c2ccc3c(ccn3C)c2)cc(OC)c1OC | > 1
83 | COc1cc(C(O)c2ccc3c(ccn3C)c2)cc(OC)c1OC (stereo unspecified) | > 10
84 | CCn1ccc2cc(C(O)c3cc(OC)c(OC)c(OC)c3)ccc21 (stereo unspecified) | > 10
85 | CCn1ccc2cc(C(OC(C)=O)c3cc(OC)c(OC)c(OC)c3)ccc21 (stereo unspecified) | > 10
86 | CN/N=C(/c1cc(OC)c(OC)c(OC)c1)c1ccc2c(ccn2C)c1 | > 1
87 | CCn1ccc2cc(/C(=N\O)c3cc(OC)c(OC)c(OC)c3)ccc21 | > 1
88 | COc1cc(/C(=N/OC(C)=O)c2ccc3c(ccn3C)c2)cc(OC)c1OC | > 10
89 | CCn1ccc2cc(/C(=N\OC(C)=O)c3cc(OC)c(OC)c(OC)c3)ccc21 | > 1
90 | CCn1ccc2cc(/C(=N\N)c3cc(OC)c(OC)c(OC)c3)ccc21 | > 1
91 | COc1cc(C(OC(C)=O)c2ccc3c(ccn3C)c2)cc(OC)c1OC (stereo unspecified) | 0.24
